According to ChEMBL document CHEMBL4049440, “First Dual Inhibitors of Steroid Sulfatase (STS) and 17β-Hydroxysteroid Dehydrogenase Type 1 (17β-HSD1): Designed Multiple Ligands as Novel Potential Therapeutics for Estrogen-Dependent Diseases” (J Med Chem, 2017):

What was measured:
[1] = biological target: T1, Steryl-sulfatase (Homo sapiens, UniProt P08842); assay: Inhibition of human placental microsomal STS assessed as formation of E1 preincubated for 30 mins followed by addition of E1S as substrate measured after 20 mins by ELISA
T1 sequence (P08842 whole entry): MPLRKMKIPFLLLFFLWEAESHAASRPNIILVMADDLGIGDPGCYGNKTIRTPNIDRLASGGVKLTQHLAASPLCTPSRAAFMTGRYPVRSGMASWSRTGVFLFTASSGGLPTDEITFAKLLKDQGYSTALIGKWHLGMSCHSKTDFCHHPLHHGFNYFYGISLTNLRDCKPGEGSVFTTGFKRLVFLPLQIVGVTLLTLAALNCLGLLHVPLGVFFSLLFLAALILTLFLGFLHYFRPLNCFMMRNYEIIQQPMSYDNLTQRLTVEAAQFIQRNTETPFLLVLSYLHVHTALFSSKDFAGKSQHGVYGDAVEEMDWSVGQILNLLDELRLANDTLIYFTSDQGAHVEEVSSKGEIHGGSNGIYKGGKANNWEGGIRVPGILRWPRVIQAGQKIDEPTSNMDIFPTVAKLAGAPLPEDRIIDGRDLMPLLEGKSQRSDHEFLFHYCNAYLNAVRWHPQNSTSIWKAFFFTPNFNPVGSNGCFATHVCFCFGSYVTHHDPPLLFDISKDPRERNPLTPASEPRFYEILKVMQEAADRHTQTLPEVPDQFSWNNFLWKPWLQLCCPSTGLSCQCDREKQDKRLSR
How it was run: (§1)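 Human placental STS incubated with estrone sulfate (E1S) as substrate in the presence of inhibitor; estrone (E1) formed was quantified by ELISA.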

[2] = biological target: T2, 17-beta-hydroxysteroid dehydrogenase type 1 (Homo sapiens, UniProt P14061); assay: Inhibition of human placental cytosolic 17beta-HSD1 using [3H]-E1/E1 substrate and NADH after 10 mins by HPLC based radio-detection method
T2 sequence (P14061 whole entry): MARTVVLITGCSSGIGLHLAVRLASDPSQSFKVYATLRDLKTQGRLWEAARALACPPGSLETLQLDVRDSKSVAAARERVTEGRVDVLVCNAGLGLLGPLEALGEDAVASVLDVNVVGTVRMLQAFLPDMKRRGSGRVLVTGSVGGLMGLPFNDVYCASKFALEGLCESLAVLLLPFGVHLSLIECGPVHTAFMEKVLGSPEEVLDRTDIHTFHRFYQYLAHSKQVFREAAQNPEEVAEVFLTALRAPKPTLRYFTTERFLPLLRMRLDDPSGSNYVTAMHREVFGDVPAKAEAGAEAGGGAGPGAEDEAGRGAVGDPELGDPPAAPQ
How it was run: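 Cell-free assay with the cytosolic fraction of human placenta as the 17β-HSD1 source and radiolabeled E1 as substrate, with test compound present.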

[3] = biological target: T1, Steryl-sulfatase; assay: Inhibition of STS in human T47D cells preincubated for 1 hr followed by addition of [3H]-E1S/E1S as substrate measured after 24 hrs by HPLC based radio-detection method; format: cell-based
[4] = biological target: T2, 17-beta-hydroxysteroid dehydrogenase type 1; assay: Inhibition of 17beta-HSD1 in human T47D cells preincubated for 1 hr followed by addition of [3H]-E1/E1 as substrate measured after 30 mins by HPLC based radio-detection method; format: cell-based
[5] = biological target: T1, Steryl-sulfatase; assay: Irreversible inhibition of STS in human T47D cells preincubated for 2 hrs followed by compound washout and addition of [3H]-E1S/E1S as substrate measured after 24 hrs by HPLC based radio-detection method; format: cell-based
[6] = test system: T47D; assay: Antiproliferative activity against E1S/E1-stimulated human T47D cells assessed as reduction in cell viability measured after 7 days after MTT assay; format: functional, cell-based
[7] = Stability of the compound in Tris-HCl buffer at pH 7.2 after 30 mins; format: physicochemical; conditions: pH 7.2, 0.5 h
How it was run: (§2)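 Compound incubated in 20 mM Tris-HCl buffer, pH 7.2, at 37 °C for 30 min. Remaining parent compound was measured, with sulfamate cleavage to the phenolic OH product monitored.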

[8] = Selectivity factor, ratio of IC50 for human placental microsomal 17beta-HSD2 cells to IC50 for human placental cytosolic 17beta-HSD1
[9] = biological target: T3, 17-beta-hydroxysteroid dehydrogenase type 2 (Homo sapiens, UniProt P37059); assay: Inhibition of human placental microsomal 17beta-HSD2 using [3H]-E2/E2 substrate and NAD+ after 20 mins by HPLC based radio-detection method
T3 sequence (P37059 whole entry): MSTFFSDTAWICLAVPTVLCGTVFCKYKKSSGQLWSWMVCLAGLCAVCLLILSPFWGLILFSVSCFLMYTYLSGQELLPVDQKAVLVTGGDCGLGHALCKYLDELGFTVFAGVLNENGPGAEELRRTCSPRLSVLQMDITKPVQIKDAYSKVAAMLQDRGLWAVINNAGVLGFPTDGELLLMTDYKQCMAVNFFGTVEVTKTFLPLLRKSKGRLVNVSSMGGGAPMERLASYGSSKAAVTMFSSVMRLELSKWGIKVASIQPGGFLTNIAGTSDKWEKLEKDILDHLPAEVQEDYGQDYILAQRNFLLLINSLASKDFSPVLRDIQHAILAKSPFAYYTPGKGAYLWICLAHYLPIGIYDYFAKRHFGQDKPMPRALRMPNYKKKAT

[10] = biological target: T4, 17-beta-hydroxysteroid dehydrogenase type 1 (Homo sapiens) (UniProt P14061); assay: Inhibition of 17beta-HSD1 in human T47D cells at 1 uM preincubated for 1 hr followed by addition of [3H]-E1/E1 as substrate measured after 30 mins by HPLC based radio-detection method; format: cell-based
T4 sequence (whole entry): T2 sequence (P14061 whole entry)

[11] = test system: T47D; assay: Antiproliferative activity against E1S/E1-stimulated human T47D cells assessed as cell viability at 50 to 200 nM measured after 7 days after MTT assay relative to control; format: functional
[12] = biological target: T5, Steryl-sulfatase (Homo sapiens) (UniProt P08842); assay: Inhibition of STS in human T47D cells assessed as [3H]-E1S level at 200 nM after 48 hrs by HPLC based radio-detection method; format: cell-based; design: scale not given: the % may be the effect or the level left
T5 sequence (whole entry): T1 sequence (P08842 whole entry)

[13] = biological target: T4, 17-beta-hydroxysteroid dehydrogenase type 1 (Homo sapiens); assay: Inhibition of 17beta-HSD1 in human T47D cells assessed as [3H]-E1 level at 200 nM after 48 hrs by HPLC based radio-detection method (reference value: 0.9%); format: cell-based; design: scale not given: the % may be the effect or the level left
[14] = biological target: T4, 17-beta-hydroxysteroid dehydrogenase type 1 (Homo sapiens); assay: Inhibition of 17beta-HSD1 in human T47D cells assessed as [3H]-E2 level at 200 nM after 48 hrs by HPLC based radio-detection method (reference value: 95.2%); format: cell-based; design: scale not given: the % may be the effect or the level left
[15] = biological target: T4, 17-beta-hydroxysteroid dehydrogenase type 1 (Homo sapiens); assay: Inhibition of human placental cytosolic 17beta-HSD1 at 1 uM using [3H]-E1/E1 substrate and NADH after 10 mins by HPLC based radio-detection method
How it was run: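 Enzyme from the cytosolic fraction of human placenta, incubated with radiolabelled estrone as substrate. Values are the mean of at least two independent experiments, each run in duplicate, with standard deviation under 15%.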

[16] = biological target: T6, 17beta-HSD2 (17-beta-hydroxysteroid dehydrogenase type 2) (Homo sapiens, UniProt P37059); assay: Inhibition of human placental microsomal 17beta-HSD2 at 1 uM using [3H]-E2/E2 substrate and NAD+ after 20 mins by HPLC based radio-detection method; conditions: human placental microsomal 17beta-HSD2, probe [3H]-E2/E2
T6 sequence (P37059 whole entry): T3 sequence (P37059 whole entry)

[17] = biological target: T5, Steryl-sulfatase (Homo sapiens); assay: Inhibition of human placental microsomal STS assessed as formation of E1 at 1 uM preincubated for 30 mins followed by addition of E1S as substrate measured after 20 mins by ELISA; how it was run: as §1
[18] = Drug degradation in Tris-HCl buffer assessed as formation of metabolite containing phenolic OH-group by measuring remaining parent compound levels at pH 7.2 after 30 mins; how it was run: as §2
[19] = biological target: T5, Steryl-sulfatase (Homo sapiens); assay: Inhibition of STS in human T47D cells at 1 uM preincubated for 1 hr followed by addition of [3H]-E1S/E1S as substrate measured after 24 hrs by HPLC based radio-detection method; format: cell-based
[20] = biological target: T5, Steryl-sulfatase (Homo sapiens); assay: Irreversible inhibition of STS in human T47D cells at 1 uM preincubated for 2 hrs followed by compound washout and addition of [3H]-E1S/E1S as substrate measured after 24 hrs by HPLC based radio-detection method; format: cell-based

SMILES | IC50 [1] [nM] | IC50 [2] [nM] | IC50 [3] [nM] | IC50 [4] [nM] | IC50 [5] [nM] | Activity [6] | Stability [7] | Ratio IC50 [8] | IC50 [9] [nM] | inhibition [10] [%] | Activity [11] [%] | Activity [12] [%] | Activity [13] [%] | Activity [14] [%] | inhibition [15] [%] | inhibition at 20 min, 1 µM [16] [%] | inhibition [17] [%] | Stability [18] [%] | inhibition [19] [%] | inhibition [20] [%]
NS(=O)(=O)Oc1ccc(-c2ccc(C(=O)c3c(F)ccc(O)c3F)s2)c(Cl)c1 | 19.4 | 10.2 | 3.4 | 60.9 | 3.9 | Dose-dependent effect | Stable | 1.9 | 19.1 | – | – | – | – | – | – | – | – | – | – | –
NS(=O)(=O)Oc1ccc2c3c(c(=O)oc2c1)CCCCC3 [IROSUSTAT] | – | – | – | – | – | – | – | – | – | < 5 | 200 | 50 | 0.8 | 49.2 | < 10 | < 10 | – | – | – | –
NS(=O)(=O)Oc1ccc(-c2ccc(C(=O)c3c(F)ccc(O)c3F)s2)c(F)c1 | 19.5 | 12.2 | 2.1 | 42.1 | 3.1 | Dose-dependent effect | Stable | 1.8 | 22.2 | – | – | – | – | – | – | – | – | – | – | –
NS(=O)(=O)Oc1ccc(-c2ccc(C(=O)c3c(F)ccc(O)c3F)s2)cc1F | 81.8 | 2.5 | 5.1 | 20 | 5.7 | Dose-dependent effect | Stable | 5.5 | 13.7 | – | – | – | – | – | – | – | – | – | – | –
NS(=O)(=O)Oc1ccccc1-c1ccc(C(=O)c2c(F)ccc(O)c2F)s1 | – | 22.5 | – | – | – | – | Stable | 0.2 | 4.1 | – | – | – | – | – | – | – | < 10 | – | – | –
NS(=O)(=O)Oc1ccc(-c2ccc(C(=O)c3c(F)ccc(O)c3F)s2)c(F)c1Cl | 244 | 1.4 | – | – | – | – | – | 13.2 | 18.4 | – | – | – | – | – | – | – | – | 22 | – | –
O=C(c1ccc(-c2ccc(O)cc2)s1)c1c(F)ccc(O)c1F | – | 3.1 | – | 7.9 | – | – | – | 23.1 | – | – | 150 | 3.5 | 88.4 | 7.9 | – | – | < 10 | – | < 5 | < 5
